MIC data for 15 compounds are collected here from ChEMBL document CHEMBL1136376, “Identification of 2-aminobenzimidazole dimers as antibacterial agents” (2003).

What all share (assay type): functional
The test system of one test is Escherichia coli. The experiment in a line: Antibacterial activity against Escherichia coli. The procedure, abridged: (§1)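 Broth microdilution MIC run in duplicate. Overnight culture grown in appropriate medium was added to compound in 0.5% DMSO in water, giving about 10²–10³ CFU/well. Growth relative to a compound-free well was read as A595 after 20–24 h at 37 °C. MIC was reported as a range: complete inhibition at the upper concentration, viable cells at the lower. Strains: E. faecalis ATCC 29212, E. coli ATCC 25922, S. aureus ATCC 13709.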

The test system of another test is Enterococcus faecalis. The experiment in a line: Antibacterial activity against Enterococcus faecalis. Put shortly: as §1
The subject of a further test is Streptococcus pyogenes. The experiment in a line: Antibacterial activity against Streptococcus pyogenes.
The subject of a further test is Staphylococcus aureus. Put plainly: Antibacterial activity against Staphylococcus aureus. The procedure, abridged: as §1

Values after ≈ are worked out from the molar mass of the structure shown.

Take `CN(CCNc1nc2cc(Cl)c(Cl)cc2[nH]1)CCNc1nc2cc(Cl)c(Cl)cc2[nH]1`: the MIC against Escherichia coli was determined as 25 µM (≈ 12.2 µg/mL); with Enterococcus faecalis it was 1.5 µM (≈ 0.731 µg/mL); against Streptococcus pyogenes it was 6 µM (≈ 2.92 µg/mL); in the test with Staphylococcus aureus, 12 µM (≈ 5.85 µg/mL).

Regarding `Nc1nc2cc(Cl)c(Cl)cc2n1CCCOCCCn1c(N)nc2cc(Cl)c(Cl)cc21`, the MIC in the test on Escherichia coli and against Staphylococcus aureus was > 100 µM each time.

Turning to `CN(CCCn1c(N)nc2cc(Br)ccc21)CCCn1c(N)nc2cc(Br)ccc21`, the MIC in the test with Escherichia coli and in the test with Staphylococcus aureus was > 100 µM in each case.

`CN(CCn1c(N)nc2cc(Cl)c(Cl)cc21)CCn1c(N)nc2cc(Cl)c(Cl)cc21`: the MIC was 6 µM (≈ 2.92 µg/mL) in the test on Escherichia coli and 12 µM (≈ 5.85 µg/mL) in the test on Staphylococcus aureus.

As to `COC(=O)c1ccc2c(c1)nc(N)n2CCCN(C)CCCn1c(N)nc2cc(C(=O)OC)ccc21`, the minimum inhibitory concentration (MIC) in the test on Escherichia coli and with Staphylococcus aureus was > 100 µM throughout.

For the compound `CN(CCCn1c(N)nc2ccccc21)CCCn1c(N)nc2ccccc21`, the MIC against Escherichia coli and against Staphylococcus aureus was 100 µM (≈ 37.7 µg/mL) each time.

As for `CN(CCCn1c(N)nc2cc(C(F)(F)F)ccc21)CCCn1c(N)nc2cc(C(F)(F)F)ccc21`, the MIC stood at 25 µM (≈ 12.8 µg/mL) against Escherichia coli, 25 µM (≈ 12.8 µg/mL) against Enterococcus faecalis, 25 µM (≈ 12.8 µg/mL) in the test on Streptococcus pyogenes and 50 µM (≈ 25.7 µg/mL) in the test with Staphylococcus aureus.

On to `CN(CCCn1c(N)nc2cc(Cl)c(Cl)cc21)CCCn1c(N)nc2cc(Cl)c(Cl)cc21`, for which the minimum inhibitory concentration (MIC) against Escherichia coli is 6 µM (≈ 3.09 µg/mL); against Enterococcus faecalis, 6 µM (≈ 3.09 µg/mL); with Streptococcus pyogenes, 6 µM (≈ 3.09 µg/mL); in the test on Staphylococcus aureus, 12 µM (≈ 6.18 µg/mL).

Turning to `CN(CCCn1c(N)nc2cc(C#N)ccc21)CCCn1c(N)nc2cc(C#N)ccc21`, the MIC against Escherichia coli and with Staphylococcus aureus was > 100 µM each time.

Turning to `Nc1nc2cc(Cl)c(Cl)cc2n1CCCCCCCn1c(N)nc2cc(Cl)c(Cl)cc21`, the MIC against Escherichia coli and in the test with Staphylococcus aureus was > 100 µM each time.

As to `CN(CCCn1c(N)nc2cc(Cl)ccc21)CCCn1c(N)nc2cc(Cl)ccc21`, the MIC with Escherichia coli, in the test with Enterococcus faecalis, against Streptococcus pyogenes and with Staphylococcus aureus was 50 µM (≈ 22.3 µg/mL) each time.

`Cc1ccc2nc(N)n(CCCN(C)CCCn3c(N)nc4ccc(C)cc43)c2c1`: the MIC in the test with Escherichia coli and against Staphylococcus aureus was > 100 µM in each case.

Take `COc1ccc2nc(N)n(CCCN(C)CCCn3c(N)nc4ccc(OC)cc43)c2c1`: the MIC against Escherichia coli and against Staphylococcus aureus was > 100 µM each time.

As for `CN(CCCNc1nc2cc(Cl)c(Cl)cc2[nH]1)CCCNc1nc2cc(Cl)c(Cl)cc2[nH]1`, the MIC in the test with Escherichia coli stood at 12 µM (≈ 6.18 µg/mL); in the test on Enterococcus faecalis it was 6 µM (≈ 3.09 µg/mL); with Streptococcus pyogenes, 6 µM (≈ 3.09 µg/mL); against Staphylococcus aureus, 6 µM (≈ 3.09 µg/mL).

As to `CN(CCCn1cnc2cc(Cl)c(Cl)cc21)CCCn1cnc2cc(Cl)c(Cl)cc21`, the MIC with Escherichia coli turned out to be 100 µM (≈ 48.5 µg/mL); in the test on Staphylococcus aureus it was 50 µM (≈ 24.3 µg/mL).

The MIC is the lowest concentration that inhibits growth of the organism. Low values mean greater potency, high ones weaker potency.
